Test results from ChEMBL document CHEMBL1157352, “Potent, Plasmodium-selective farnesyltransferase inhibitors that arrest the growth of malaria parasites: structure-activity relationships of ethylenediamine-analogue scaffolds and homology model validation” (J Med Chem, 2008).

Assays:
[1] = Selectivity for Plasmodium falciparum PFT over rat PFT
[2] = system: Plasmodium falciparum; assay: Inhibition of Plasmodium falciparum PFT at 5 nM
[3] = system: Plasmodium falciparum; assay: Inhibition of Plasmodium falciparum PFT at 50 nM
[4] = Inhibition of rat PFT by scintillation proximity assay
[5] = Inhibition of Plasmodium falciparum PFT
[6] = system: Plasmodium falciparum; assay: Antimalarial activity in Plasmodium falciparum K1 infected erythrocytes by [3H]hypoxanthine uptake; assay type: functional; conditions: K1, 72 h, read-out: ED50 (the source's name)
Summary of the method: (§1)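 Parasites kept per Trager–Jensen in RPMI-1640 with 2 mM L-glutamine, 25 mM HEPES, 33 mM NaHCO3, gentamicin, 20% heat-inactivated human A+ plasma. Compound in DMSO added to culture at 0.5% parasitemia and hematocrit; 37 °C, 5% CO2/5% O2/90% N2, 48 h. [8-3H]hypoxanthine (0.3 µCi) added for a further 24 h, then harvested and scintillation-counted. Uninfected-RBC background subtracted; DMSO vehicle taken as 100% growth. ED50 by linear regression.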

[7] = system: Plasmodium falciparum; assay: Antimalarial activity in Plasmodium falciparum 3D7 infected erythrocytes as [3H]hypoxanthine uptake; assay type: functional; conditions: 3D7, 72 h, read-out: ED50 (the source's name); summary of the method: as §1

Cn1cnc(S(=O)(=O)N(CCN(Cc2cncn2C)c2ccc(C#N)cc2)CC2CCN(C(=O)OC(C)(C)C)CC2)c1
Selectivity ratio [1]: 117 | inhibition [2]: 81% | inhibition [3]: 96% | IC50 [4]: 140 nM

Cn1cnc(S(=O)(=O)N(CCCN(Cc2cncn2C)c2ccc(C#N)cc2)CC2CCN(C(=O)OC(C)(C)C)CC2)c1
inhibition [2]: 73% | IC50 [5]: 1 nM | inhibition [3]: 94%

Cn1cnc(S(=O)(=O)N(Cc2ccccc2)[C@H]2CC[C@@H](N(Cc3cncn3C)c3ccc(C#N)cc3)CC2)c1
EC50 [6]: 2750 nM | inhibition [3]: 23%

Cn1cnc(S(=O)(=O)N(CCCN(Cc2cncn2C)c2ccc(C#N)cc2)Cc2ccccc2)c1
inhibition [2]: 16% | EC50 [6]: 2650 nM | inhibition [3]: 71%

Cn1cnc(S(=O)(=O)N(CCN(Cc2cncn2C)c2ccc(C#N)cc2)Cc2ccsc2)c1
EC50 [7]: 150 nM | inhibition [2]: 91% | EC50 [6]: 240 nM | inhibition [3]: 100%

Cn1cnc(S(=O)(=O)N(Cc2ccsc2)CC(C)(C)N(Cc2cncn2C)c2ccc(C#N)cc2)c1
EC50 [7]: 2450 nM | inhibition [3]: 70%

Cn1cnc(S(=O)(=O)N(CC2CCN(C(=O)OC(C)(C)C)CC2)[C@H]2CC[C@H](N(Cc3cncn3C)c3ccc(C#N)cc3)CC2)c1
EC50 [6]: 1200 nM | inhibition [3]: 0%

Cn1cnc(S(=O)(=O)N(CC2CCN(C(=O)OC(C)(C)C)CC2)[C@H]2CC[C@@H](N(Cc3cncn3C)c3ccc(C#N)cc3)CC2)c1
EC50 [6]: 650 nM | inhibition [3]: 0%

Cn1cnc(S(=O)(=O)N(CC2CCN(C(=O)OC(C)(C)C)CC2)CC(C)(C)N(Cc2cncn2C)c2ccc(C#N)cc2)c1
Selectivity ratio [1]: 136 | IC50 [5]: 1.1 nM | inhibition [3]: 87% | IC50 [4]: 150 nM

Cc1ccccc1CN(CC(C)(C)N(Cc1cncn1C)c1ccc(C#N)cc1)S(=O)(=O)c1cn(C)cn1
inhibition [2]: 91% | inhibition [3]: 98%

Cc1ccccc1CN(CCCN(Cc1cncn1C)c1ccc(C#N)cc1)S(=O)(=O)c1cn(C)cn1
inhibition [2]: 24% | inhibition [3]: 76%

Cc1ccccc1CN(CCN(Cc1cncn1C)c1ccc(C#N)cc1)S(=O)(=O)c1cn(C)cn1
inhibition [2]: 95% | inhibition [3]: 99%

Cn1cnc(S(=O)(=O)N(CC2CCN(c3ncccn3)CC2)CC(C)(C)N(Cc2cncn2C)c2ccc(C#N)cc2)c1
inhibition [2]: 93% | inhibition [3]: 100%

Cn1cnc(S(=O)(=O)N(CCCN(Cc2cncn2C)c2ccc(C#N)cc2)CC2CCN(c3ncccn3)CC2)c1
inhibition [2]: 62% | inhibition [3]: 93%

Cn1cnc(S(=O)(=O)N(CCCN(Cc2cncn2C)c2ccc(C#N)cc2)Cc2ccsc2)c1
inhibition [2]: 18% | inhibition [3]: 73%

Cn1cnc(S(=O)(=O)N(CCN(Cc2cncn2C)c2ccc(C#N)cc2)CC2CCN(c3ncccn3)CC2)c1
inhibition [2]: 74% | inhibition [3]: 96%

Cn1cnc(S(=O)(=O)N(CCN(Cc2cncn2C)c2ccc(C#N)cc2)Cc2ccccc2)c1
inhibition [2]: 86% | inhibition [3]: 98%

Cn1cnc(S(=O)(=O)N(Cc2ccccc2)CC(C)(C)N(Cc2cncn2C)c2ccc(C#N)cc2)c1
inhibition [2]: 88% | inhibition [3]: 100%

Cn1cnc(S(=O)(=O)N(Cc2ccccc2)[C@H]2CC[C@H](N(Cc3cncn3C)c3ccc(C#N)cc3)CC2)c1
inhibition [3]: 73%

Cn1cnc(S(=O)(=O)N(CC2CCN(C(=O)OC(C)(C)C)CC2)[C@@H]2CCC[C@@H]2N(Cc2cncn2C)c2ccc(C#N)cc2)c1 (racemic)
Selectivity ratio [1]: > 2.9 | inhibition [2]: 3% | IC50 [5]: 350 nM | EC50 [6]: 1250 nM | inhibition [3]: 2% | IC50 [4]: > 1000 nM

Cn1cnc(S(=O)(=O)N(CC2CCN(c3ncccn3)CC2)[C@@H]2CCC[C@@H]2N(Cc2cncn2C)c2ccc(C#N)cc2)c1 (racemic)
EC50 [7]: 3000 nM | inhibition [2]: 10% | EC50 [6]: 2500 nM | inhibition [3]: 0%

Cn1cnc(S(=O)(=O)N(Cc2ccsc2)[C@H]2CCC[C@@H]2N(Cc2cncn2C)c2ccc(C#N)cc2)c1 (racemic)
EC50 [7]: 2700 nM | inhibition [2]: 11% | EC50 [6]: 2700 nM | inhibition [3]: 57%

Cc1ccccc1CN([C@@H]1CC[C@@H](N(Cc2cncn2C)c2ccc(C#N)cc2)C1)S(=O)(=O)c1cn(C)cn1 (racemic)
EC50 [7]: 2400 nM | EC50 [6]: 2200 nM | inhibition [3]: 33%

Cc1ccccc1CN([C@@H]1CCC[C@@H]1N(Cc1cncn1C)c1ccc(C#N)cc1)S(=O)(=O)c1cn(C)cn1 (racemic)
EC50 [7]: 2800 nM | inhibition [2]: 16% | EC50 [6]: 2800 nM | inhibition [3]: 17%

Cn1cnc(S(=O)(=O)N(Cc2ccsc2)[C@@H]2CCC[C@@H]2N(Cc2cncn2C)c2ccc(C#N)cc2)c1 (racemic)
EC50 [7]: > 5000 nM | inhibition [2]: 0% | EC50 [6]: 4200 nM | inhibition [3]: 9%

Cc1ccccc1CN([C@H]1CC[C@@H](N(Cc2cncn2C)c2ccc(C#N)cc2)C1)S(=O)(=O)c1cn(C)cn1 (racemic)
EC50 [7]: 2400 nM | EC50 [6]: 2600 nM | inhibition [3]: 24%

Cn1cnc(S(=O)(=O)N(CC2CCN(c3ncccn3)CC2)[C@H]2CC[C@@H](N(Cc3cncn3C)c3ccc(C#N)cc3)C2)c1 (racemic)
EC50 [7]: 600 nM | EC50 [6]: 720 nM | inhibition [3]: 6%

Cc1ccccc1CN([C@H]1CCC[C@@H]1N(Cc1cncn1C)c1ccc(C#N)cc1)S(=O)(=O)c1cn(C)cn1 (racemic)
EC50 [7]: 3000 nM | inhibition [2]: 12% | EC50 [6]: 3200 nM | inhibition [3]: 35%

Cn1cnc(S(=O)(=O)N(CC2CCN(C(=O)OC(C)(C)C)CC2)[C@H]2CC[C@@H](N(Cc3cncn3C)c3ccc(C#N)cc3)C2)c1 (racemic)
EC50 [7]: 300 nM | inhibition [2]: 33% | EC50 [6]: 125 nM | inhibition [3]: 83%

Cn1cnc(S(=O)(=O)N(CC2CCN(c3ncccn3)CC2)[C@@H]2CC[C@@H](N(Cc3cncn3C)c3ccc(C#N)cc3)C2)c1 (racemic)
EC50 [7]: 2600 nM | EC50 [6]: 1500 nM | inhibition [3]: 38%

Cn1cnc(S(=O)(=O)N(CC2CCN(c3ncccn3)CC2)[C@H]2CCC[C@@H]2N(Cc2cncn2C)c2ccc(C#N)cc2)c1 (racemic)
EC50 [7]: 2600 nM | inhibition [2]: 12% | EC50 [6]: 750 nM | inhibition [3]: 28%

Cn1cnc(S(=O)(=O)N(Cc2ccccc2)[C@@H]2CC[C@@H](N(Cc3cncn3C)c3ccc(C#N)cc3)C2)c1 (racemic)
EC50 [7]: 340 nM | inhibition [2]: 65% | EC50 [6]: 145 nM | inhibition [3]: 93%

Cn1cnc(S(=O)(=O)N(Cc2ccccc2)[C@H]2CCC[C@@H]2N(Cc2cncn2C)c2ccc(C#N)cc2)c1 (racemic)
EC50 [7]: 3100 nM | inhibition [2]: 20% | EC50 [6]: 2350 nM | inhibition [3]: 42%

Cn1cnc(S(=O)(=O)N(Cc2ccccc2)[C@H]2CC[C@@H](N(Cc3cncn3C)c3ccc(C#N)cc3)C2)c1 (racemic)
EC50 [7]: 700 nM | inhibition [2]: 4% | inhibition [3]: 40%

Cn1cnc(S(=O)(=O)N(CC2CCN(C(=O)OC(C)(C)C)CC2)[C@H]2CCC[C@@H]2N(Cc2cncn2C)c2ccc(C#N)cc2)c1 (racemic)
EC50 [7]: 2650 nM | Selectivity ratio [1]: > 100 | inhibition [2]: 41% | IC50 [5]: 10 nM | inhibition [3]: 82% | IC50 [4]: > 1000 nM

Cn1cnc(S(=O)(=O)N(Cc2ccccc2)[C@@H]2CCC[C@@H]2N(Cc2cncn2C)c2ccc(C#N)cc2)c1 (racemic)
EC50 [7]: > 5000 nM | inhibition [2]: 0% | inhibition [3]: 0%

Cn1cnc(S(=O)(=O)N(CC2CCN(C(=O)OC(C)(C)C)CC2)[C@@H]2CC[C@@H](N(Cc3cncn3C)c3ccc(C#N)cc3)C2)c1 (racemic)
EC50 [7]: 310 nM | inhibition [2]: 86% | IC50 [5]: 3.1 nM | inhibition [3]: 97%

Cn1cnc(S(=O)(=O)N(Cc2ccsc2)[C@@H]2CC[C@@H](N(Cc3cncn3C)c3ccc(C#N)cc3)C2)c1 (racemic)
EC50 [7]: 1500 nM | EC50 [6]: 1200 nM | inhibition [3]: 56%

Cn1cnc(S(=O)(=O)N(Cc2ccsc2)[C@H]2CC[C@@H](N(Cc3cncn3C)c3ccc(C#N)cc3)C2)c1 (racemic)
EC50 [7]: 2400 nM | EC50 [6]: 2500 nM | inhibition [3]: 15%
